Reference: ChEMBL document CHEMBL4308843, “Identification of ABX-1431, a Selective Inhibitor of Monoacylglycerol Lipase and Clinical Candidate for Treatment of Neurological Disorders” (J Med Chem, 2018)
Activity calls are given as the source filed them. The rule behind the calls is not given here.

Tests used:
[1] = Intrinsic clearance in human liver microsomes; assay type: ADME, Microsome; conditions: read-out: CLH
Monoglyceride lipase = target: T1, Monoglyceride lipase (Mus musculus, UniProt O35678); assay: Inhibition of MGLL derived from mouse brain homogenates preincubated for 30 mins followed by JW912 addition after 30 mins by gel-based ABPP assay; assay type: tissue-based
T1 sequence (O35678 whole entry): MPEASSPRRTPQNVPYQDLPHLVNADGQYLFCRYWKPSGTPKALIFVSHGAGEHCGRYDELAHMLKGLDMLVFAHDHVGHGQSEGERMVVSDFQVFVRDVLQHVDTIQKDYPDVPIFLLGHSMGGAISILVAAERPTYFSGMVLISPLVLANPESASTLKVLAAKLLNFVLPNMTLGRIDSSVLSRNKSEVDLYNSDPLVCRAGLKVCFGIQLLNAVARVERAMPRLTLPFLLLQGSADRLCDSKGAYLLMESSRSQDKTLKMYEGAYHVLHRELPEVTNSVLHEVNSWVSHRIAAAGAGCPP

Mus musculus = assay: In-vivo inhibition of MGLL in ICR mouse brain assessed as target engagement at 5 mg/kg, po measured 4 hrs post dose by gel-based ABPP assay relative to control; assay type: functional; set-up: scale not given: the % may be the effect or the level left
In short: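 Mice received a single 5 mg/kg oral gavage dose. Whole brains were collected 4 h post-dose and target engagement was read by gel-based ABPP with FP-Rh probe.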

[2] = target: T2, Platelet-activating factor acetylhydrolase (Homo sapiens, UniProt Q13093); assay: Inhibition of PLA2G7 derived from human PC3 cell lysates preincubated for 30 mins followed by JW912 addition after 30 mins by gel-based ABPP assay; assay type: subcellular, Lysate
T2 sequence (Q13093 whole entry): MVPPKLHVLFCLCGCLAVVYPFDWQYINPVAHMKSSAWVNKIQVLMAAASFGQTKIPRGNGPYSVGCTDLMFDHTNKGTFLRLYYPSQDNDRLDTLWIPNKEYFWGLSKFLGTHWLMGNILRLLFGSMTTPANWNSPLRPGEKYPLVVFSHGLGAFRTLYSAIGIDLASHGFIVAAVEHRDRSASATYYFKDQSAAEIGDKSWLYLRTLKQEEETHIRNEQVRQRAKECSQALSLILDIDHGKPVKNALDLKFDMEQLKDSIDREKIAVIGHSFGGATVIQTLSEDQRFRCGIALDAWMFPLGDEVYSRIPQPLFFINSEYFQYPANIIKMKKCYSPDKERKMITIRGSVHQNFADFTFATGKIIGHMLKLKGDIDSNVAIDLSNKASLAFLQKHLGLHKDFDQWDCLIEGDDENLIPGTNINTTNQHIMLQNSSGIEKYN

[3] = target: T3, Monoacylglycerol lipase ABHD6 (Homo sapiens, UniProt Q9BV23); assay: Inhibition of ABHD6 derived from human PC3 cell lysates preincubated for 30 mins followed by JW912 addition after 30 mins by gel-based ABPP assay; assay type: subcellular, Lysate
T3 sequence (Q9BV23 whole entry): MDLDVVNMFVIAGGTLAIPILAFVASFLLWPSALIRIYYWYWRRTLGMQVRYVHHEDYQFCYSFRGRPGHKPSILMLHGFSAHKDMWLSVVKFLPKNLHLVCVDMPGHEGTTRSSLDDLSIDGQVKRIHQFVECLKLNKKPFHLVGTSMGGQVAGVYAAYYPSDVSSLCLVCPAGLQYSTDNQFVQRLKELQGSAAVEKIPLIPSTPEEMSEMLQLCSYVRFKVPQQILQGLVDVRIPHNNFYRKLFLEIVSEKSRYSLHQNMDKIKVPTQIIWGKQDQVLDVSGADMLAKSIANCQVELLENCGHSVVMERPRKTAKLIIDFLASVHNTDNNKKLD

Row | Compound | IC50 (Monoglyceride lipase) | Activity (Mus musculus) | IC50 [2] | other results
1 | O=C(OC(C(F)(F)F)C(F)(F)F)N1CCN(Cc2ccc(Cl)cc2N2CCCC2)CC1 | – | – | – | microsomal CLint [1]: 34 µL/min/mg
2 | C#Cc1ccc(CN2CCN(C(=O)OC(C(F)(F)F)C(F)(F)F)CC2)c(N2CCCC2)c1 | 159 nM | – | – | –
3 | O=C(OC(C(F)(F)F)C(F)(F)F)N1CCN(Cc2ccc(C(F)(F)F)cc2N2CC[C@H](O)C2)CC1 | 15 nM | 75% | – | –
4 | Cc1cc(Cl)ccc1C(c1ccc(Cl)cc1C)N1CCN(C(=O)OC(C(F)(F)F)C(F)(F)F)CC1 | – | – | > 10000 nM | IC50 [3]: > 10000 nM
5 | O=C(OC(C(F)(F)F)C(F)(F)F)N1CCN(Cc2ccc(Cl)cc2N2CC3CCC(C2)O3)CC1 | – | 100% | – | –
6 | O=C(OC(C(F)(F)F)C(F)(F)F)N1CCN(Cc2cc(Cl)ccc2N2CCOCC2)CC1 | – | – | > 10000 nM | IC50 [3]: > 10000 nM
7 | O=C(OC(C(F)(F)F)C(F)(F)F)N1CCN(C(c2ccc(Cl)cc2)c2ccc(Cl)cc2)CC1 | – | – | > 1000 nM | –
8 | O=C(OC(C(F)(F)F)C(F)(F)F)N1CCN(Cc2ccc(C(F)(F)F)cc2N2CCCCC2)CC1 | 130 nM | – | – | –
9 | O=C(OC(C(F)(F)F)C(F)(F)F)N1CCN(Cc2ccc(C(F)(F)F)cc2N2C[C@H]3CC[C@@H](C2)O3)CC1 | – | 100% | > 1000 nM | –
10 | O=C(OC(C(F)(F)F)C(F)(F)F)N1CCN(Cc2ccc(C(F)(F)F)cc2N2CC3COCC3C2)CC1 (centres undefined) | 17 nM | 25% | – | –
11 | O=C(OC(C(F)(F)F)C(F)(F)F)N1CCN(Cc2cccc(Cl)c2N2CCOCC2)CC1 | – | – | – | microsomal CLint [1]: 76 µL/min/mg
12 | O=C(OC(C(F)(F)F)C(F)(F)F)N1CCN(Cc2ccc(Cl)cc2N2CCOCC2)CC1 | – | – | – | microsomal CLint [1]: 45 µL/min/mg
13 | CN1CC2CN(c3cc(C(F)(F)F)ccc3CN3CCN(C(=O)OC(C(F)(F)F)C(F)(F)F)CC3)CC2C1 (centres undefined) | 239 nM | inactive | – | –
14 | O=C(OC(C(F)(F)F)C(F)(F)F)N1CCN(Cc2ccc(C(F)(F)F)cc2N2CCOCC2)CC1 | – | 100% | – | microsomal CLint [1]: 24 µL/min/mg
15 | O=C(OC(C(F)(F)F)C(F)(F)F)N1CCN(Cc2c(Cl)cccc2N2CCOCC2)CC1 | – | – | > 10000 nM | –
16 | O=C(OC(C(F)(F)F)C(F)(F)F)N1CCN(Cc2ccc(C(F)(F)F)cc2N2CC[C@@H](O)C2)CC1 | 8 nM | 100% | – | –
17 | O=C(OC(C(F)(F)F)C(F)(F)F)N1CCN(Cc2ccc(Cl)cc2N2CCCCC2)CC1 | 120 nM | – | > 10000 nM | –
18 | O=C(OC(C(F)(F)F)C(F)(F)F)N1CCN(Cc2ccc(C(F)(F)F)cc2N2[C@@H]3CC[C@H]2COC3)CC1 | – | 100% | > 1000 nM | –
19 | O=C(OC(C(F)(F)F)C(F)(F)F)N1CCN(Cc2ccc(Cl)cc2N2CCN(CCF)CC2)CC1 | – | 75% | – | –
20 | O=C(OC(C(F)(F)F)C(F)(F)F)N1CCN(Cc2ccc(Cl)cc2N2CC[C@H]3CCCN3C2)CC1 | 66 nM | 50% | – | –
21 | O=C(OC(C(F)(F)F)C(F)(F)F)N1CCN(Cc2ccc(C(F)(F)F)cc2N2CCC3(CCOCC3)C2)CC1 | 24 nM | 75% | > 1000 nM | –
